What follows are compounds tested on MCF7 (assay: Antiproliferative activity against human MCF7 cells incubated for 72 hrs by SRB assay). Conditions: MCF7, 72 h.
Format: functional, cell-based
Summary of the method: (§1)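 Sulforhodamine B colorimetric read-out after 72 h drug exposure. Cells kept in DMEM with 10 % FBS and 1 % penicillin/streptomycin at 37 °C under 5 % CO₂, mycoplasma-checked, passaged under 6 months. Compounds given from DMSO stocks diluted in medium, final DMSO ≤ 0.1 % v/v, with DMSO-only parallel cultures as controls. IC50 reported as mean ± SD of three independent determinations, each run in duplicate.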

Compound | IC50
Cc1ccc(S(=O)(=O)N2CC(CCn3cnc4c(Cl)nc(Cl)nc43)Oc3cc(Cl)ccc32)cc1 (configuration not stated) | 3.26 µM

What follows are compounds tested on HCT-116 (assay: Antiproliferative activity against human HCT-116 cells incubated for 72 hrs by SRB assay). Conditions: HCT-116, 72 h.
Format: functional, cell-based
Summary of the method: as §1

Compound | IC50
Cc1ccc(S(=O)(=O)N2CC(CCn3cnc4c(Cl)nc(Cl)nc43)Oc3cc(Cl)ccc32)cc1 (configuration not stated) | 7.63 µM

Organism: Homo sapiens
Experiment: Inhibition of human AKT assessed as residual activity at 5 uM relative to control
Conditions: not given
Summary of the method: (§2)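 Residual kinase activity determined with each compound at 5×10⁻⁶ and 5×10⁻⁵ M, in singlicate per kinase assay, expressed relative to uninhibited control.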

Compound | Activity
Cc1ccc(S(=O)(=O)N2CC(CCn3cnc4c(Cl)nc(Cl)nc43)Oc3cc(Cl)ccc32)cc1 (configuration not stated) | 103%

Organism: Homo sapiens
Experiment: Inhibition of human AKT assessed as residual activity at 50 uM relative to control
Conditions: not given
Summary of the method: as §2

Compound | Activity
Cc1ccc(S(=O)(=O)N2CC(CCn3cnc4c(Cl)nc(Cl)nc43)Oc3cc(Cl)ccc32)cc1 (configuration not stated) | 139%

The compounds below were run against 5'-AMP-activated protein kinase catalytic subunit alpha-1 (Homo sapiens) (UniProt Q13131) (assay: Inhibition of human AMPK alpha-1 assessed as residual activity at 5 uM relative to control). Conditions: not given.
Summary of the method: as §2

Chain of 5'-AMP-activated protein kinase catalytic subunit alpha-1 (Homo sapiens) (Q13131 whole entry, looked up): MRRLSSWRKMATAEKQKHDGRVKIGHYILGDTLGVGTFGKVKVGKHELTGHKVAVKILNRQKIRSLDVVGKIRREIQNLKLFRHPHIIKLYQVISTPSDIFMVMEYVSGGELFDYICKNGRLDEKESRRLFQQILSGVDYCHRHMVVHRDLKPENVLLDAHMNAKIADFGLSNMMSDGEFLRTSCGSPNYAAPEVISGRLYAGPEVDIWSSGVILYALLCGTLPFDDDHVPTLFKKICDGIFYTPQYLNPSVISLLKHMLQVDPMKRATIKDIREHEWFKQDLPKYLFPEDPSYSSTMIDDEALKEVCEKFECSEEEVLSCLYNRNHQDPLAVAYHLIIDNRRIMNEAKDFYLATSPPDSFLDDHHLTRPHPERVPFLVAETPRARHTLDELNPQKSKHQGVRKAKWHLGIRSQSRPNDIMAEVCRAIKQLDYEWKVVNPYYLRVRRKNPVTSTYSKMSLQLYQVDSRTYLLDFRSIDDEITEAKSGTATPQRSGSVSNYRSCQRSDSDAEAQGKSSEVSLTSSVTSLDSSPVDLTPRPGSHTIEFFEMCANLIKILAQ

Compound | Activity
Cc1ccc(S(=O)(=O)N2CC(CCn3cnc4c(Cl)nc(Cl)nc43)Oc3cc(Cl)ccc32)cc1 (configuration not stated) | 87%

Each compound was assayed against 5'-AMP-activated protein kinase catalytic subunit alpha-1 (Homo sapiens) (UniProt Q13131) (assay: Inhibition of human AMPK alpha-1 assessed as residual activity at 50 uM relative to control). Conditions: not given.
Summary of the method: as §2

Compound | Activity
Cc1ccc(S(=O)(=O)N2CC(CCn3cnc4c(Cl)nc(Cl)nc43)Oc3cc(Cl)ccc32)cc1 (configuration not stated) | 89%

What follows are compounds tested against Epidermal growth factor receptor (Homo sapiens) (UniProt P00533) (assay: Inhibition of human EGFR assessed as residual activity at 5 uM relative to control). Conditions: not given.
Summary of the method: as §2

Chain of Epidermal growth factor receptor (Homo sapiens) (P00533 whole entry): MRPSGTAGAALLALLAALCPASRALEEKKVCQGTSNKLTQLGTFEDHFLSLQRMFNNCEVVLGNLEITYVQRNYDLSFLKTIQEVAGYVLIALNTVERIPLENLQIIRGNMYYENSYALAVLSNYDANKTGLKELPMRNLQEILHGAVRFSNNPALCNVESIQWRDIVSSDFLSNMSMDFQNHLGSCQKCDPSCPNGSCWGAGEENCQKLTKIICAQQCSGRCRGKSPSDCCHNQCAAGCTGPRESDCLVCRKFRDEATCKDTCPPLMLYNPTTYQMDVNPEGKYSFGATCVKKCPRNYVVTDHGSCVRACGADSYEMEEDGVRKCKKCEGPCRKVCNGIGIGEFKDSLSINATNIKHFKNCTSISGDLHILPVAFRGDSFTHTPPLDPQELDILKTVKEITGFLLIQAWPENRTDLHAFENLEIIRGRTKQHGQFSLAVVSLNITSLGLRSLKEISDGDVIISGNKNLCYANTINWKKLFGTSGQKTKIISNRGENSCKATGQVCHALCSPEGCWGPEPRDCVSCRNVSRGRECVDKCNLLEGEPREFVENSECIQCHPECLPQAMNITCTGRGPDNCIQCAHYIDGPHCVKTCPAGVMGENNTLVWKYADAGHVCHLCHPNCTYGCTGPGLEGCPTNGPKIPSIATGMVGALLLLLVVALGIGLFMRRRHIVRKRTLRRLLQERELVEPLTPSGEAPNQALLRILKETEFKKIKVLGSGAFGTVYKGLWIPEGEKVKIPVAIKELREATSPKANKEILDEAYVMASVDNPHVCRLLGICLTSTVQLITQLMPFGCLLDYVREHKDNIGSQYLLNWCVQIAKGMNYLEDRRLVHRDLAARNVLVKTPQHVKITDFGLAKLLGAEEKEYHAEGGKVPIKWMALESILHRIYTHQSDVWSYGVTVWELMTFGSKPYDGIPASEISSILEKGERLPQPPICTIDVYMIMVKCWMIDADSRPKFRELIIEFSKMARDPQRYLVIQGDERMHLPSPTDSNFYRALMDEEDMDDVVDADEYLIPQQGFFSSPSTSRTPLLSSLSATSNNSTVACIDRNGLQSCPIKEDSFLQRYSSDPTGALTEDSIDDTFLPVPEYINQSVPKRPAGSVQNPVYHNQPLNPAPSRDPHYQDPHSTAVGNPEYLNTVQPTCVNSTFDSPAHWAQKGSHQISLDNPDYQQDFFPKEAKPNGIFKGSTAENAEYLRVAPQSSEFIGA

Compound | Activity
Cc1ccc(S(=O)(=O)N2CC(CCn3cnc4c(Cl)nc(Cl)nc43)Oc3cc(Cl)ccc32)cc1 (configuration not stated) | 74%

Each compound was assayed against Epidermal growth factor receptor (Homo sapiens) (UniProt P00533) (assay: Inhibition of human EGFR assessed as residual activity at 50 uM relative to control). Conditions: not given.
Summary of the method: as §2

Compound | Activity
Cc1ccc(S(=O)(=O)N2CC(CCn3cnc4c(Cl)nc(Cl)nc43)Oc3cc(Cl)ccc32)cc1 (configuration not stated) | 57%

What follows are compounds tested against Receptor tyrosine-protein kinase erbB-2 (Homo sapiens) (UniProt P04626) (assay: Inhibition of human HER2 assessed as residual activity at 5 uM relative to control). Conditions: not given.
Summary of the method: as §2

Chain of Receptor tyrosine-protein kinase erbB-2 (Homo sapiens) (P04626 whole entry): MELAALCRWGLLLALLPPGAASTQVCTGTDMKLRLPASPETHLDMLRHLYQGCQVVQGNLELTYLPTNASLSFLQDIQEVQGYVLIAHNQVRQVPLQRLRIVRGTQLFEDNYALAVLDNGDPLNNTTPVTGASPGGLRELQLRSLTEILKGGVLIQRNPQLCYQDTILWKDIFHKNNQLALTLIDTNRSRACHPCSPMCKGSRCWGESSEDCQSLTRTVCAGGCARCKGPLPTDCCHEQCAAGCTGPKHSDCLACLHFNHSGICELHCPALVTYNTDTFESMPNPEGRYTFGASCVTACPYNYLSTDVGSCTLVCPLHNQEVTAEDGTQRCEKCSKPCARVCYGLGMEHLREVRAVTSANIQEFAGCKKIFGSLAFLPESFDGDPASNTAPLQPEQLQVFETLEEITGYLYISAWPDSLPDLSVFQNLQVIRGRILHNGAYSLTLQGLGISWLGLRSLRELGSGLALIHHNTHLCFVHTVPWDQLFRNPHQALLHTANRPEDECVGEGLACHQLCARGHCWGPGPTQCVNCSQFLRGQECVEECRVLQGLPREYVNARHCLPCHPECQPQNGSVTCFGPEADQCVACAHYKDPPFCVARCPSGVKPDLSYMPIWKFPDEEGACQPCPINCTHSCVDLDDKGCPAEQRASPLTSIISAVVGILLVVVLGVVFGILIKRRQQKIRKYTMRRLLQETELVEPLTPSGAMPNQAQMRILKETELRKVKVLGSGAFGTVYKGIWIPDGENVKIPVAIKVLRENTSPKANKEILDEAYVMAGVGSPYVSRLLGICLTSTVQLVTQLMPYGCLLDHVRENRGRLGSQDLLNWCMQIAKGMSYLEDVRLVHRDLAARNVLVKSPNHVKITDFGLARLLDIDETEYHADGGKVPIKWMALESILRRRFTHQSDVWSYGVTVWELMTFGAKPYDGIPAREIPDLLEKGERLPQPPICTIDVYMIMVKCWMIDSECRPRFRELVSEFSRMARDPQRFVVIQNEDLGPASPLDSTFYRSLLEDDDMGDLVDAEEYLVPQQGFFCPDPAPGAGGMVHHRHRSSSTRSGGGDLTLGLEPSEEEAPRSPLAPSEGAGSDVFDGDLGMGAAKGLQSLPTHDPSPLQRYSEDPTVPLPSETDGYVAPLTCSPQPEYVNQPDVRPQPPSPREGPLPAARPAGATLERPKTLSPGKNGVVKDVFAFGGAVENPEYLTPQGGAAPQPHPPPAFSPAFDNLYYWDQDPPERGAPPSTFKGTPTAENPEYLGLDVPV

Compound | Activity
Cc1ccc(S(=O)(=O)N2CC(CCn3cnc4c(Cl)nc(Cl)nc43)Oc3cc(Cl)ccc32)cc1 (configuration not stated) | 76%

These compounds were tested against Receptor tyrosine-protein kinase erbB-2 (Homo sapiens) (UniProt P04626) (assay: Inhibition of human HER2 assessed as residual activity at 50 uM relative to control). Conditions: not given.
Summary of the method: as §2

Compound | Activity
Cc1ccc(S(=O)(=O)N2CC(CCn3cnc4c(Cl)nc(Cl)nc43)Oc3cc(Cl)ccc32)cc1 (configuration not stated) | 67%

What follows are compounds tested against Mitogen-activated protein kinase 1 (Homo sapiens) (UniProt P28482) (assay: Inhibition of human ERK2 assessed as residual activity at 5 uM relative to control). Conditions: not given.
Summary of the method: as §2

Chain of Mitogen-activated protein kinase 1 (Homo sapiens) (P28482 whole entry): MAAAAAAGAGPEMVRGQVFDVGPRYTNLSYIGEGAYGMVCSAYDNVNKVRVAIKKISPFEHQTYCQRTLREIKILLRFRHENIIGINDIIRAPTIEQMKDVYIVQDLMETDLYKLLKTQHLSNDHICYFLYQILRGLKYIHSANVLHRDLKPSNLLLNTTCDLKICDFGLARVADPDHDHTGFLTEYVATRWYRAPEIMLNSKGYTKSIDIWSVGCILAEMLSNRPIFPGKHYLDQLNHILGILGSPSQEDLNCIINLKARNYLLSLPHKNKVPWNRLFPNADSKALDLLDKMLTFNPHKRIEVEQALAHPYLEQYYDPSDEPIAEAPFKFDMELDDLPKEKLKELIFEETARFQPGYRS

Compound | Activity
Cc1ccc(S(=O)(=O)N2CC(CCn3cnc4c(Cl)nc(Cl)nc43)Oc3cc(Cl)ccc32)cc1 (configuration not stated) | 93%

The compounds below were run against Mitogen-activated protein kinase 1 (Homo sapiens) (UniProt P28482) (assay: Inhibition of human ERK2 assessed as residual activity at 50 uM relative to control). Conditions: not given.
Summary of the method: as §2

Compound | Activity
Cc1ccc(S(=O)(=O)N2CC(CCn3cnc4c(Cl)nc(Cl)nc43)Oc3cc(Cl)ccc32)cc1 (configuration not stated) | 94%

Each compound was assayed against Mitogen-activated protein kinase 8 (Homo sapiens) (UniProt P45983) (assay: Inhibition of human JNK1 assessed as residual activity at 5 uM relative to control). Conditions: not given.
Summary of the method: as §2

Chain of Mitogen-activated protein kinase 8 (Homo sapiens) (P45983 whole entry): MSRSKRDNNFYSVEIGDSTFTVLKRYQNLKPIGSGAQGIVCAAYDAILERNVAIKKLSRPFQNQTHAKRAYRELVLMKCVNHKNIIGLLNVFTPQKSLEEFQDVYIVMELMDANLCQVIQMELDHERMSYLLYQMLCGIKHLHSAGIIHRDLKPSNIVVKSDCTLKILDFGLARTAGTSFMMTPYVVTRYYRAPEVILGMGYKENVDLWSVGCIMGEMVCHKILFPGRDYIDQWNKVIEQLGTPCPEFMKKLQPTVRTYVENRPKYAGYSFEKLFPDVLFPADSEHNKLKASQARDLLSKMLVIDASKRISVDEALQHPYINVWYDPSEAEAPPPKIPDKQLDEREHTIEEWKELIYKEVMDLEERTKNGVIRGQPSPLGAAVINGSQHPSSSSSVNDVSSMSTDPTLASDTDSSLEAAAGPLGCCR

Compound | Activity
Cc1ccc(S(=O)(=O)N2CC(CCn3cnc4c(Cl)nc(Cl)nc43)Oc3cc(Cl)ccc32)cc1 (configuration not stated) | 78%

Each compound was assayed against Mitogen-activated protein kinase 8 (Homo sapiens) (UniProt P45983) (assay: Inhibition of human JNK1 assessed as residual activity at 50 uM relative to control). Conditions: not given.
Summary of the method: as §2

Compound | Activity
Cc1ccc(S(=O)(=O)N2CC(CCn3cnc4c(Cl)nc(Cl)nc43)Oc3cc(Cl)ccc32)cc1 (configuration not stated) | 67%

These compounds were tested against T1, LKB1-STRAD-MO25 complex (Homo sapiens) (UniProt Q15831+Q7RTN6+Q9Y376) (assay: Inhibition of human LKB1/MO25/STRADalpha assessed as residual activity at 5 uM relative to control). Conditions: not given.
Format: protein-complex assay
Summary of the method: as §2

Compound | Activity
Cc1ccc(S(=O)(=O)N2CC(CCn3cnc4c(Cl)nc(Cl)nc43)Oc3cc(Cl)ccc32)cc1 (configuration not stated) | 84%

The compounds below were run against T1, LKB1-STRAD-MO25 complex (Homo sapiens) (assay: Inhibition of human LKB1/MO25/STRADalpha assessed as residual activity at 50 uM relative to control). Conditions: not given.
Format: protein-complex assay
Summary of the method: as §2

Compound | Activity
Cc1ccc(S(=O)(=O)N2CC(CCn3cnc4c(Cl)nc(Cl)nc43)Oc3cc(Cl)ccc32)cc1 (configuration not stated) | 100%

What follows are compounds tested against Mitogen-activated protein kinase 14 (Homo sapiens) (UniProt Q16539) (assay: Inhibition of human P38-alpha assessed as residual activity at 5 uM relative to control). Conditions: not given.
Summary of the method: as §2

Chain of Mitogen-activated protein kinase 14 (Homo sapiens) (Q16539 whole entry): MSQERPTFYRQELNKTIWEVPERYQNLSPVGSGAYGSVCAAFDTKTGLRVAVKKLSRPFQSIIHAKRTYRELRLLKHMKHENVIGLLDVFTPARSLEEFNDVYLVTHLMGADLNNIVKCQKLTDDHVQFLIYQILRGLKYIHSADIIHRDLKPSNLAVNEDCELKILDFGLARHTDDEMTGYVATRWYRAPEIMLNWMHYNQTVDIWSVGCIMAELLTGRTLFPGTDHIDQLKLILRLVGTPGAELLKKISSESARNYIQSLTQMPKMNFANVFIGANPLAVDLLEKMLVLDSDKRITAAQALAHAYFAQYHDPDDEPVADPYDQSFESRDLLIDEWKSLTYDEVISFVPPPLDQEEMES

Compound | Activity
Cc1ccc(S(=O)(=O)N2CC(CCn3cnc4c(Cl)nc(Cl)nc43)Oc3cc(Cl)ccc32)cc1 (configuration not stated) | 72%

Reference: ChEMBL document CHEMBL6071131, “New substituted benzoxazine derivatives as potent inducers of membrane permeability and cell death” (Bioorg Med Chem, 2024)
